Experimental data from different studies.
Compare with care: the assays were run in different laboratories.
Target: Mu-type opioid receptor (OPRM1, Homo sapiens, UniProt P35372)

Structure (SMILES)	observed	action	technique	notes	measurement	value
CC(CCc1ccccc1)NC(C)C(O)c1ccc(O)cc1 (stereo not drawn)	ligand displacement		radioligand		IC50	9950 nM
c1ccc([C@]2(CCN[C@H]3CCOc4ccccc43)CCOC3(CCCC3)C2)nc1	cAMP	agonist	luciferase		EC50	1.6 nM
CC(NCCc1ccc(O)cc1)C(O)c1ccc(O)cc1 (stereo not drawn)	ligand displacement		radioligand		IC50	9180 nM
CCCCC/C=C\C/C=C\C/C=C\CCCCC(=O)O	ligand displacement		radioligand	cell membranes	Ki	22700 nM
COc1cc(-c2cnc3c(c2)C[C@@]2(OCCCc4ccccc4)[C@H]4Cc5ccc(O)c6c5[C@@]2(CCN4CC2CC2)[C@H]3O6)ccn1	cell-free assay				Ki	< 10 nM
Cc1cc(O)cc(C)c1C[C@H](N)C(=O)N1Cc2ccccc2C[C@H]1C(=O)NCC(=O)NC(c1ccccc1)c1ccccc1	ligand displacement		radioligand	cell membranes	Ki	1.71 nM
Clc1ccc(CSc2nnc(-c3ccccn3)n2Cc2ccco2)cc1Cl	β-arrestin recruitment	agonist	imaging		EC50	> 32000 nM
CCCCCCCCC[C@@H]1CC(=O)NCC(=O)N[C@H](Cc2ccc(O)cc2)C(=O)NCC(=O)N[C@@H](Cc2ccccc2)C(=O)O1	ligand displacement		radioligand		Ki	6400 nM
Cc1cc(O)cc(C)c1C[C@H](N)C(=O)N1Cc2ccccc2C[C@@H]1C(=O)NCC(=O)NCc1ccccc1	ligand displacement		radioligand	cell membranes	Ki	0.068 nM
CC(CCc1ccc(O)cc1)NCCc1ccc(O)c(O)c1 (stereo not drawn)	ligand displacement		radioligand		IC50	1660 nM
Cc1cc(O)cc(C)c1C[C@H](N)C(=O)N1Cc2ccccc2C[C@H]1C(=O)NCC(=O)NCc1ccc(Cl)cc1	ligand displacement		radioligand	cell membranes	Ki	2.9 nM
Cc1cccc(C)c1-c1cnc2c(c1)C[C@@]1(OCCCc3ccccc3)[C@H]3Cc4ccc(O)c5c4[C@@]1(CCN3CC1CC1)[C@H]2O5	cell-free assay				Ki	~200 nM
